Results taken from ChEMBL document CHEMBL1153925, “Synthesis, characterization and biological activity of ring-substituted 6-benzylamino-9-tetrahydropyran-2-yl and 9-tetrahydrofuran-2-ylpurine derivatives” (Bioorg Med Chem, 2009).

Columns and labels:
Triticum aestivum = experiment: Cytokinin activity in wheat leaf assessed as stimulation of retention of chlorophyll in excised leaves at 0.1 mM relative to 6-benzylaminopurine; assay type: functional
Amaranthus = experiment: Cytokinin activity in cotyledons assessed as dark induction of betacyanin synthesis at 100 uM relative to 6-benzylaminopurine; assay type: functional
MCF7 = experiment: Cytotoxicity against human MCF7 cells after 72 hrs by Calcein AM assay; assay type: ADME, cell-based; conditions: MCF7, 72 h
Nicotiana tabacum [1] = experiment: Cytokinin activity in tobacco callus assessed as stimulation of callus growth at 100 uM relative to 6-benzylaminopurine; assay type: functional
Outline: (§1)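 Compounds dissolved in DMSO, diluted with water to 5 × 10^-2 M stock, then diluted in medium to 10^-8 to 10^-4 M. Final DMSO ≤0.2%; solvent control 0.2% DMSO. Readout was cytokinin-dependent tobacco callus growth. Activity is expressed relative to 10^-6 M BAP (=100%) at each compound's optimal concentration. Five replicates per concentration; whole test run at least twice.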

BJ = experiment: Cytotoxicity against human BJ cells after 72 hrs by MTT assay; assay type: ADME, cell-based
K562 = experiment: Cytotoxicity against human K562 cells after 72 hrs by Calcein AM assay; assay type: ADME, cell-based; conditions: K562, 72 h
Nicotiana tabacum [2] = experiment: Cytokinin activity in tobacco callus assessed as stimulation of callus growth at 1 uM relative to 6-benzylaminopurine; assay type: functional
Nicotiana tabacum [3] = experiment: Cytokinin activity in tobacco callus assessed as stimulation of callus growth at 10 uM relative to 6-benzylaminopurine; assay type: functional; outline: as §1
[4] = Stability assessed as free base release at pH 5 after 24 hr by HPLC-PDA method; assay type: physicochemical; conditions: pH 5, 24 h
Outline: (§2)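 10^-2 M methanol solution diluted to 10^-4 M in McIlvaine buffer at pH 3, 4, 5, 6 or 7, then incubated at 25 °C. Direct injection onto reversed-phase C18 after 1 h and again after 24 h. Methanol/15 mM formic acid (pH 4, ammonium) gradient at 0.3 mL/min, PDA at 270 nm. Parent and released free base (m-topolin) reported as peak area %.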

[5] = Stability assessed as free base release at pH 6 after 1 hr by HPLC-PDA method; assay type: physicochemical; conditions: pH 6, 1 h; outline: as §2
[6] = Stability assessed as free base release at pH 3 after 1 hr by HPLC-PDA method; assay type: physicochemical; conditions: pH 3, 1 h; outline: as §2
[7] = Stability assessed as compound peak area at pH 4 after 1 hr by HPLC-PDA method; assay type: physicochemical; conditions: read-out: Stability; outline: as §2
[8] = Stability assessed as free base release at pH 7 after 1 hr by HPLC-PDA method; assay type: physicochemical; conditions: pH 7, 1 h; outline: as §2
[9] = Stability assessed as free base release at pH 6 after 24 hr by HPLC-PDA method; assay type: physicochemical; conditions: pH 6, 24 h; outline: as §2
[10] = Stability assessed as compound peak area at pH 7 after 1 hr by HPLC-PDA method; assay type: physicochemical; conditions: read-out: Stability; outline: as §2
[11] = Stability assessed as free base release at pH 7 after 24 hr by HPLC-PDA method; assay type: physicochemical; conditions: pH 7, 24 h; outline: as §2
[12] = Stability assessed as compound peak area at pH 5 after 1 hr by HPLC-PDA method; assay type: physicochemical; conditions: read-out: Stability; outline: as §2
[13] = Stability assessed as compound peak area at pH 3 after 24 hrs by HPLC-PDA method; assay type: physicochemical; conditions: read-out: Stability; outline: as §2
[14] = Stability assessed as free base release at pH 5 after 1 hr by HPLC-PDA method; assay type: physicochemical; conditions: pH 5, 1 h; outline: as §2
[15] = Stability assessed as free base release at pH 4 after 1 hr by HPLC-PDA method; assay type: physicochemical; conditions: pH 4, 1 h; outline: as §2
[16] = Stability assessed as compound peak area at pH 7 after 24 hrs by HPLC-PDA method; assay type: physicochemical; conditions: read-out: Stability; outline: as §2
[17] = Stability assessed as free base release at pH 3 after 24 hr by HPLC-PDA method; assay type: physicochemical; conditions: pH 3, 24 h; outline: as §2
[18] = Stability assessed as compound peak area at pH 6 after 24 hrs by HPLC-PDA method; assay type: physicochemical; conditions: read-out: Stability; outline: as §2
[19] = Stability assessed as compound peak area at pH 4 after 24 hrs by HPLC-PDA method; assay type: physicochemical; conditions: read-out: Stability; outline: as §2
[20] = Stability assessed as compound peak area at pH 6 after 1 hr by HPLC-PDA method; assay type: physicochemical; conditions: read-out: Stability; outline: as §2
[21] = Stability assessed as compound peak area at pH 5 after 24 hrs by HPLC-PDA method; assay type: physicochemical; conditions: read-out: Stability; outline: as §2
[22] = Stability assessed as compound peak area at pH 3 after 1 hr by HPLC-PDA method; assay type: physicochemical; conditions: read-out: Stability; outline: as §2
[23] = Stability assessed as free base release at pH 4 after 24 hr by HPLC-PDA method; assay type: physicochemical; conditions: pH 4, 24 h; outline: as §2

Compound: COc1cccc(OC)c1CNc1ncnc2c1ncn2C1CCCCO1 (stereo not drawn)
- Activity (Triticum aestivum): 14%
- Activity (Amaranthus): 13%
- IC50 (MCF7): > 100 µM
- Activity (Nicotiana tabacum [1]): 57%
- IC50 (BJ): > 100 µM
- IC50 (K562): 10.3 µM

Compound: COc1ccccc1CNc1ncnc2c1ncn2C1CCCCO1 (stereo not drawn)
- Activity (Triticum aestivum): 104%
- Activity (Amaranthus): 84%
- Activity (Nicotiana tabacum [2]): 93%
- IC50 (MCF7): > 100 µM
- IC50 (BJ): > 100 µM
- IC50 (K562): 97 µM

Compound: COc1ccc(CNc2ncnc3c2ncn3C2CCCCO2)c(OC)c1 (stereo not drawn)
- Activity (Triticum aestivum): 25%
- Activity (Amaranthus): 9%
- IC50 (MCF7): > 25 µM
- IC50 (BJ): > 25 µM
- IC50 (K562): > 25 µM

Compound: COc1ccc(OC)c(CNc2ncnc3c2ncn3C2CCCCO2)c1 (stereo not drawn)
- Activity (Triticum aestivum): 19%
- Activity (Nicotiana tabacum [3]): 42%
- Activity (Amaranthus): 28%
- IC50 (MCF7): 25.4 µM
- IC50 (BJ): > 100 µM
- IC50 (K562): 16.5 µM

Compound: c1ccc(CNc2ncnc3c2ncn3C2CCCCO2)cc1 (stereo not drawn)
- Activity (Triticum aestivum): 104%
- Activity (Amaranthus): 114%
- Activity (Nicotiana tabacum [2]): 102%
- IC50 (MCF7): > 100 µM
- IC50 (BJ): > 100 µM
- IC50 (K562): > 100 µM

Compound: Oc1ccc(CNc2ncnc3c2ncn3C2CCCCO2)cc1 (stereo not drawn)
- Activity (Triticum aestivum): 4%
- Activity (Nicotiana tabacum [3]): 20%
- Activity (Amaranthus): 34%
- IC50 (MCF7): > 100 µM
- IC50 (BJ): > 100 µM
- IC50 (K562): > 100 µM

Compound: COc1cccc(CNc2ncnc3c2ncn3C2CCCCO2)c1 (stereo not drawn)
- Activity (Triticum aestivum): 72%
- Activity (Amaranthus): 76%
- Activity (Nicotiana tabacum [2]): 90%
- IC50 (MCF7): 97 µM
- IC50 (BJ): > 100 µM
- IC50 (K562): 61 µM

Compound: COc1cccc(CNc2ncnc3c2ncn3C2CCCCO2)c1O (stereo not drawn)
- Activity (Amaranthus): 18%
- IC50 (MCF7): > 100 µM
- Activity (Nicotiana tabacum [1]): 12%
- IC50 (BJ): > 100 µM
- IC50 (K562): > 100 µM

Compound: Oc1cccc(CNc2ncnc3c2ncn3C2CCCO2)c1 (stereo not drawn)
- Activity [4]: 9.2%
- Activity [5]: 0.4%
- Activity [6]: 36.2%
- remaining at 1 h [7]: 97.2%
- Activity [8]: 0.3%
- Activity (Triticum aestivum): 131%
- Activity [9]: 0.6%
- remaining at 1 h [10]: 99.7%
- Activity [11]: 0.3%
- Activity (Amaranthus): 82%
- Activity (Nicotiana tabacum [2]): 87%
- remaining at 1 h [12]: 99.5%
- remaining at 24 h [13]: 0.3%
- Activity [14]: 0.5%
- Activity [15]: 2.8%
- IC50 (MCF7): > 100 µM
- remaining at 24 h [16]: 99.7%
- Activity [17]: 99.7%
- remaining at 24 h [18]: 99.4%
- remaining at 24 h [19]: 37.5%
- remaining at 1 h [20]: 99.6%
- remaining at 24 h [21]: 90.8%
- remaining at 1 h [22]: 63.8%
- IC50 (BJ): > 100 µM
- IC50 (K562): > 100 µM
- Activity [23]: 62.5%

Compound: COc1cc(OC)c(OC)cc1CNc1ncnc2c1ncn2C1CCCCO1 (stereo not drawn)
- Activity (Amaranthus): 3%
- IC50 (MCF7): > 100 µM
- Activity (Nicotiana tabacum [1]): 11%
- IC50 (BJ): > 100 µM
- IC50 (K562): > 100 µM

Compound: COc1cc(CNc2ncnc3c2ncn3C2CCCO2)cc(OC)c1 (stereo not drawn)
- Activity (Triticum aestivum): 8%
- Activity (Amaranthus): 18%
- IC50 (MCF7): > 100 µM
- Activity (Nicotiana tabacum [1]): 14%
- IC50 (BJ): > 100 µM
- IC50 (K562): > 100 µM

Compound: COc1cc(CNc2ncnc3c2ncn3C2CCCO2)ccc1O (stereo not drawn)
- Activity (Triticum aestivum): 4%
- Activity (Amaranthus): 17%
- IC50 (MCF7): > 100 µM
- Activity (Nicotiana tabacum [1]): 13%
- IC50 (BJ): > 100 µM
- IC50 (K562): > 100 µM

Compound: COc1ccc(CNc2ncnc3c2ncn3C2CCCO2)c(OC)c1OC (stereo not drawn)
- Activity (Triticum aestivum): 9%
- Activity (Amaranthus): 15%
- IC50 (MCF7): > 100 µM
- Activity (Nicotiana tabacum [1]): 7%
- IC50 (BJ): > 100 µM
- IC50 (K562): > 100 µM

Compound: COc1ccc(OC)c(CNc2ncnc3c2ncn3C2CCCO2)c1 (stereo not drawn)
- Activity (Triticum aestivum): 41%
- Activity (Nicotiana tabacum [3]): 61%
- Activity (Amaranthus): 41%
- IC50 (MCF7): > 50 µM
- IC50 (BJ): > 50 µM
- IC50 (K562): > 50 µM

Compound: COc1cc(OC)c(OC)cc1CNc1ncnc2c1ncn2C1CCCO1 (stereo not drawn)
- Activity (Triticum aestivum): 9%
- Activity (Amaranthus): 14%
- IC50 (MCF7): > 100 µM
- Activity (Nicotiana tabacum [1]): 14%
- IC50 (BJ): > 100 µM
- IC50 (K562): > 100 µM

Compound: COc1cc(CNc2ncnc3c2ncn3C2CCCO2)cc(OC)c1OC (stereo not drawn)
- Activity (Triticum aestivum): 10%
- Activity (Amaranthus): 17%
- IC50 (MCF7): > 100 µM
- Activity (Nicotiana tabacum [1]): 4%
- IC50 (BJ): > 100 µM
- IC50 (K562): > 100 µM

Compound: COc1cc(CNc2ncnc3c2ncn3C2CCCCO2)cc(OC)c1 (stereo not drawn)
- Activity (Triticum aestivum): 7%
- Activity (Amaranthus): 9%
- IC50 (MCF7): > 100 µM
- IC50 (BJ): > 100 µM
- IC50 (K562): > 100 µM
